Measured values from ChEMBL document CHEMBL5108089, “Structure-based discovery of potent inhibitors of Axl: design, synthesis, and biological evaluation” (RSC Med Chem, 2022).

What was measured:
[1] = target: ALK tyrosine kinase receptor (Homo sapiens, UniProt Q9UM73); experiment: Inhibition of human ALK using KKKSPGEYVNIEFG as substrate incubated for 40 mins in the presence of [gamma33P]ATP by scintillation counting analysis
How it was run: (§1)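 Human kinase, radiometric: incubated in 8 mM MOPS pH 7.0, 0.2 mM EDTA, 10 mM magnesium acetate with [γ-33P]-ATP; started by Mg/ATP mix, 40 min at room temperature, stopped with phosphoric acid to 0.5%. Spotted on P30 filtermat, washed 4×4 min in 0.425% phosphoric acid and once in methanol, dried, scintillation counted.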

[2] = target: Tyrosine-protein kinase JAK2 (Homo sapiens, UniProt O60674); experiment: Inhibition of human JAK2 using KTFCGTPEYLAPEVRREPRILSEEEQEMFRDFDYIADWC as substrate incubated for 40 mins in the presence of [gamma33P]ATP by scintillation counting analysis; how it was run: as §1
Aurora kinase B = Aurora kinase B (Homo sapiens, UniProt Q96GD4); experiment: Inhibition of human Aurora B using AKRRRLSSLRA as substrate incubated for 40 mins in the presence of [gamma33P]ATP by scintillation counting analysis; how it was run: as §1
[3] = target: T1, Tyrosine-protein kinase receptor UFO (Homo sapiens, UniProt P30530); experiment: Inhibition of human Axl using KKSRGDYMTMQIG as substrate incubated for 40 mins in the presence of [gamma33P]ATP by scintillation counting analysis
T1 sequence (P30530 whole entry): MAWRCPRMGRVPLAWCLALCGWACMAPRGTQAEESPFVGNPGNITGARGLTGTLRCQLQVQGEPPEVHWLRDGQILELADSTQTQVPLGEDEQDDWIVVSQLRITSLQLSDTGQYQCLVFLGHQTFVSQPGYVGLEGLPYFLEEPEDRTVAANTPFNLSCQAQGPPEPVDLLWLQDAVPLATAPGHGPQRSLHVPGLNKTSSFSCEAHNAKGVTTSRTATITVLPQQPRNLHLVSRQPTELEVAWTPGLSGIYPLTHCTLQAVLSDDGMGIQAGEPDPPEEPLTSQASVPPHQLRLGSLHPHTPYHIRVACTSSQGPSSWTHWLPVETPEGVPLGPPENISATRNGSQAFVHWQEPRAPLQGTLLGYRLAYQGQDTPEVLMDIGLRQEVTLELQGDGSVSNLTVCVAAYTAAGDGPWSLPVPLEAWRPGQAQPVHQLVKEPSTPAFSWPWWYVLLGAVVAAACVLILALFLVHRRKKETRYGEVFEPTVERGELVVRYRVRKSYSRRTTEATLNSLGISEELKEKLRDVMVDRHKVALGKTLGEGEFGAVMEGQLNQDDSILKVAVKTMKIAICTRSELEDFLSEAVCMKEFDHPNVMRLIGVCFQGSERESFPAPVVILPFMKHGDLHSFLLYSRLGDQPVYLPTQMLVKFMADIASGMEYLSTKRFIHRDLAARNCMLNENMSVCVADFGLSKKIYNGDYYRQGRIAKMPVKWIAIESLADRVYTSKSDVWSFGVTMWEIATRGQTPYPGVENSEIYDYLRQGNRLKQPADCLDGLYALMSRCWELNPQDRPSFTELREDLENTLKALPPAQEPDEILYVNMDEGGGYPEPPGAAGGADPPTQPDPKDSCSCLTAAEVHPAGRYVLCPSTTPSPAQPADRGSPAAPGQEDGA

[4] = AUC (0 to last) in Sprague-Dawley rat at 1 mg/kg, iv measured upto 24 hrs by LC-MS/MS analysis; assay type: ADME, organism-based; set-up: dose 1 mg/kg, time < 24 hrs, route iv; settings: in vivo
[5] = Metabolic stability in human liver microsomes assessed as intrinsic clearance preincubated for 10 mins followed by NADPH addition and measured upto 60 mins by LC-MS/MS analysis; assay type: ADME, Microsome; settings: time < 70 min, read-out: CLH
[6] = Cmax in Sprague-Dawley rat at 5 mg/kg, po measured upto 24 hrs by LC-MS/MS analysis; assay type: ADME, organism-based; set-up: dose 5 mg/kg, time < 24 hrs, route po; settings: in vivo
[7] = Metabolic stability in human liver microsomes assessed as half-life preincubated for 10 mins followed by NADPH addition and measured upto 60 mins by LC-MS/MS analysis; assay type: ADME, Microsome; settings: time < 70 min
[8] = Clearance in Sprague-Dawley rat at 1 mg/kg, iv measured upto 24 hrs by LC-MS/MS analysis; assay type: ADME, organism-based; settings: in vivo
[9] = Intrinsic clearance in human; assay type: ADME
[10] = Half-life in Sprague-Dawley rat at 5 mg/kg, po measured upto 24 hrs by LC-MS/MS analysis; assay type: ADME, organism-based; settings: in vivo
[11] = Half-life in Sprague-Dawley rat at 1 mg/kg, iv measured upto 24 hrs by LC-MS/MS analysis; assay type: ADME, organism-based; settings: in vivo
[12] = Oral bioavailability in Sprague-Dawley rat at 5 mg/kg measured upto 24 hrs by LC-MS/MS analysis; assay type: ADME, organism-based; settings: in vivo
[13] = Metabolic stability in rat liver microsomes assessed as intrinsic clearance preincubated for 10 mins followed by NADPH addition and measured upto 60 mins by LC-MS/MS analysis; assay type: ADME, Microsome; settings: time < 70 min, read-out: CLH
[14] = Intrinsic clearance in rat; assay type: ADME
[15] = Cmax in Sprague-Dawley rat at 1 mg/kg, iv measured upto 24 hrs by LC-MS/MS analysis; assay type: ADME, organism-based; set-up: time < 24 hrs, dose 1 mg/kg, route iv; settings: in vivo
[16] = AUC (0 to last) in Sprague-Dawley rat at 5 mg/kg, po measured upto 24 hrs by LC-MS/MS analysis; assay type: ADME, organism-based; set-up: dose 5 mg/kg, time < 24 hrs, route po; settings: in vivo
[17] = Metabolic stability in rat liver microsomes assessed as half-life preincubated for 10 mins followed by NADPH addition and measured upto 60 mins by LC-MS/MS analysis; assay type: ADME, Microsome; settings: time < 70 min

Aurora kinase B, sequence (Q96GD4 whole entry): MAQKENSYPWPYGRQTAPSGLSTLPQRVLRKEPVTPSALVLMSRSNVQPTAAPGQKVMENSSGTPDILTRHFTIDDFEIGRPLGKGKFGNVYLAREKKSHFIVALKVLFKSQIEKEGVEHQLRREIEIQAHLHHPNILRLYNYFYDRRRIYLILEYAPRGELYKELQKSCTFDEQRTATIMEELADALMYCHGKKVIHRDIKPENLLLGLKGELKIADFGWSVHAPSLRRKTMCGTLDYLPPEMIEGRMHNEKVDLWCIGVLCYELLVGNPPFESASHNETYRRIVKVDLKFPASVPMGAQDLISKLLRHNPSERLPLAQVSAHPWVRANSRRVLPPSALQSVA
ALK tyrosine kinase receptor, sequence (Q9UM73 whole entry): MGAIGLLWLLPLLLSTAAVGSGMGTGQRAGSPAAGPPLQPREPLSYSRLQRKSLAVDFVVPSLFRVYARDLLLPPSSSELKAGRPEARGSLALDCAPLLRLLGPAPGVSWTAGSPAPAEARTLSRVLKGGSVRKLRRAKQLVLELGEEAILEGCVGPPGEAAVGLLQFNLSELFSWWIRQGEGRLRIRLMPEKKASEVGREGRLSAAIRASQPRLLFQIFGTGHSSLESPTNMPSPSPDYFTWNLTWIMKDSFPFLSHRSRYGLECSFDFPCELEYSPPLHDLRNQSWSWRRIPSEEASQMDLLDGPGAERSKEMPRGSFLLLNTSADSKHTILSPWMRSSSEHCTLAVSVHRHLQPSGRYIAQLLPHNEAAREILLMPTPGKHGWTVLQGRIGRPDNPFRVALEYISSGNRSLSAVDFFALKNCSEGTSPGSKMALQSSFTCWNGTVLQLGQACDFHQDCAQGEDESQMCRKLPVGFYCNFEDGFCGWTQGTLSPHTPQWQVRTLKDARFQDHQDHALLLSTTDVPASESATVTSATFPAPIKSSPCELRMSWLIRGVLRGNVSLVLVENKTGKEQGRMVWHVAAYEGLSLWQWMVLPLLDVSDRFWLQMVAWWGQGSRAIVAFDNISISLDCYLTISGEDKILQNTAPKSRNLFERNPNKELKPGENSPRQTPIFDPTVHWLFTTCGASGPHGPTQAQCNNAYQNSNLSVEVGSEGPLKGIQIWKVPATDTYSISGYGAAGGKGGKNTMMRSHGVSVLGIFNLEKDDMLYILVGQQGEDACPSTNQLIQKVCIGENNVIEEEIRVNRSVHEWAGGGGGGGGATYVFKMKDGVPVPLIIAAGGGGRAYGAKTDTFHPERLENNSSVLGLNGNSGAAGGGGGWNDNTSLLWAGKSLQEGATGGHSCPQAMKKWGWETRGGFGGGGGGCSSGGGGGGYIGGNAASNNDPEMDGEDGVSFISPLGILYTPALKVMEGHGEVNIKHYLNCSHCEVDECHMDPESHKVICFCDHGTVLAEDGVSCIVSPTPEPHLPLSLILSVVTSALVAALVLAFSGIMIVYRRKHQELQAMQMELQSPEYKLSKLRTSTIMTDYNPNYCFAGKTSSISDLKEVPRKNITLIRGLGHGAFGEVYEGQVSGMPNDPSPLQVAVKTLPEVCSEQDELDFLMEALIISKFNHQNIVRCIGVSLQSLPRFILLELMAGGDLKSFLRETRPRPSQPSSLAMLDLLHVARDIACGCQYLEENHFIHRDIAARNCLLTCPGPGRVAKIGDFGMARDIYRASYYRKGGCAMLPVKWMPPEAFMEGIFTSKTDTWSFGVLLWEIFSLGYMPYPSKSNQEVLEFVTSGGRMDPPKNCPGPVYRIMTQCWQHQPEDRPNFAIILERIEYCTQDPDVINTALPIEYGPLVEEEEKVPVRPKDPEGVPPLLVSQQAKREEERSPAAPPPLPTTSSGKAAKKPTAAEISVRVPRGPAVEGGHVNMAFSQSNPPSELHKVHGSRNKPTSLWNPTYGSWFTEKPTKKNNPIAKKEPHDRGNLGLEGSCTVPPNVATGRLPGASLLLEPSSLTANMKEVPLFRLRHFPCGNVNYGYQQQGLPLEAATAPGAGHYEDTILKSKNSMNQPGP
Tyrosine-protein kinase JAK2, sequence (O60674 whole entry): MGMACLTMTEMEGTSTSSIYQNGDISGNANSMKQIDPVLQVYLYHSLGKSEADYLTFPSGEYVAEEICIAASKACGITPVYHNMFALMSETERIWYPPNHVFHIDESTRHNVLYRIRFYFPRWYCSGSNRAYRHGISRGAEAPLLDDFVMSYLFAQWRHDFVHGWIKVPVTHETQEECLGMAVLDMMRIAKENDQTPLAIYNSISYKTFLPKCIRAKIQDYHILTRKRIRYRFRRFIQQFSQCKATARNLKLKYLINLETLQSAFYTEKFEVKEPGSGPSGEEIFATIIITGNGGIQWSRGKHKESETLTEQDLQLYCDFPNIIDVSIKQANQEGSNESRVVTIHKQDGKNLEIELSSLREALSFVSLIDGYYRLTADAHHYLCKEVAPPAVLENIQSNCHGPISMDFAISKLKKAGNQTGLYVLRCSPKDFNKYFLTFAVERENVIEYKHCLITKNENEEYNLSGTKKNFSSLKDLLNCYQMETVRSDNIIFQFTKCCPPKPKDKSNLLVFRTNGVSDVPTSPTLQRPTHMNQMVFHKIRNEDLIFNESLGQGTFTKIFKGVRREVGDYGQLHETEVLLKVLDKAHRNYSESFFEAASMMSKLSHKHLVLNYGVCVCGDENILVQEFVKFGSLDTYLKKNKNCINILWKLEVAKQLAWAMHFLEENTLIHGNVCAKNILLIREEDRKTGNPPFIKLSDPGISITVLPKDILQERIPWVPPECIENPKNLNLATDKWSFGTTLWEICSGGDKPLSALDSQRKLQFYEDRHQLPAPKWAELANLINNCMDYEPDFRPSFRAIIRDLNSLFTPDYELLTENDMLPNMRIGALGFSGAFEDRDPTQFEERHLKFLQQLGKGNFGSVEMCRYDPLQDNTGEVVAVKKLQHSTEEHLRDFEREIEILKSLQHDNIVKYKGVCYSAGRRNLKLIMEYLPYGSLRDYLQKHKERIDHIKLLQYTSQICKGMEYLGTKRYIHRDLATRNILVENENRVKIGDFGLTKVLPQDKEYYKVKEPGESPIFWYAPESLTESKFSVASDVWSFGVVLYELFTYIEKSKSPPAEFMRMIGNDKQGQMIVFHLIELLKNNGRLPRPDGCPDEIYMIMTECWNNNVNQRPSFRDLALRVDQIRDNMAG

SMILES | IC50 [1] | IC50 [2] | IC50 (Aurora kinase B) | IC50 [3] | AUClast [4] | CLint scaled [5] | Cmax [6] | half-life [7] | clearance [8] | CLint scaled [9] | half-life [10] | half-life [11] | bioavailability [12] | CLint scaled [13] | CLint scaled [14] | Cmax [15] | AUClast [16] | half-life [17]
Cc1nc(-c2ccccc2Nc2nc(Nc3ccc(CN4CCN(C)CC4)cc3)ncc2Cl)n[nH]1 | 500 nM | 130 nM | 4 nM | 11 nM |  |  |  |  |  |  |  |  |  |  |  |  |  | 
CC(=O)N1CCN(c2ccc(Nc3ncc(Cl)c(Nc4ccccc4-c4ncn(C(C)C)n4)n3)cc2)CC1 |  |  |  |  | 497 ng·h/mL | 11.2 mL/min/kg | 169 ng/mL | 156 min | 32.5 mL/min/kg | 7.2 mL/min/kg | 79.2 min | 89.4 min | 26.6% | 16.2 mL/min/kg | 12.5 mL/min/kg | 337 ng/mL | 661 ng·h/mL | 153 min
CC(=O)N1CCc2ccc(Nc3ncc(Cl)c(Nc4ccccc4S(=O)(=O)N(C)C)n3)cc2C1 |  |  |  |  |  | 953 mL/min/kg |  | 1.82 min |  | 20.3 mL/min/kg |  |  |  | 1090 mL/min/kg | 52.5 mL/min/kg |  |  | 2.3 min
CN1CCC(Oc2ccc(Nc3ncc(Cl)c(Nc4ccccc4-c4nnn(C)n4)n3)cc2)CC1 |  |  |  |  |  | 48 mL/min/kg |  | 36.2 min |  | 14.5 mL/min/kg |  |  |  | 389 mL/min/kg | 48.3 mL/min/kg |  |  | 6.4 min
CN1CCN(Cc2ccc(Nc3ncc(Cl)c(Nc4ccccc4S(=O)(=O)N(C)C)n3)cc2)CC1 [DUBERMATINIB] |  |  |  |  | 187 ng·h/mL | 646 mL/min/kg | 46.8 ng/mL | 2.7 min | 82.8 mL/min/kg | 20.1 mL/min/kg | 176 min | 106 min | 21.5% | 582 mL/min/kg | 50.4 mL/min/kg | 89.8 ng/mL | 158 ng·h/mL | 4.3 min
CN1CCc2ccc(Nc3ncc(Cl)c(Nc4ccccc4S(=O)(=O)N(C)C)n3)cc2C1 |  |  |  | 14 nM |  | 720 mL/min/kg |  | 2.4 min |  | 20.1 mL/min/kg |  |  |  | 1040 mL/min/kg | 52.4 mL/min/kg |  |  | 2.4 min
CN1CCC(N(C)c2ccc(Nc3ncc(Cl)c(Nc4ccccc4-c4ncn(C)n4)n3)cc2)CC1 |  |  |  |  |  | 23.4 mL/min/kg |  | 74.2 min |  | 11 mL/min/kg |  |  |  | 162 mL/min/kg | 41.2 mL/min/kg |  |  | 15.4 min
CN1CC2CN(C(=O)c3ccc(Nc4ncc(Cl)c(Nc5ccccc5S(=O)(=O)N(C)C)n4)cc3)CC2C1 (stereo not drawn) |  |  |  |  |  | 393 mL/min/kg |  | 4.4 min |  | 19.6 mL/min/kg |  |  |  | 339 mL/min/kg | 47.5 mL/min/kg |  |  | 7.3 min
